Data set [1] in a line: Effect on intracellular GSH content at 250 uM in human macrophage-derived monocytes (MDMs). Format: functional. Put shortly:
(§1)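 Human MDMs from healthy-donor PBMCs (Ficoll-Hypaque gradient; monocytes split from PBLs by countercurrent centrifugal elutriation; 7 days differentiation). Cultured in DMEM Glutamax with 10% heat-inactivated FCS plus penicillin/streptomycin/neomycin. Treated 24 h, then lysed; GSH measured by Griffith's method and normalised to protein (Bradford). Run in triplicate across five independent experiments (n=15).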

The species named for data set [2] is Homo sapiens. The data set is described as follows: Effective dose required to inhibit 50% of HIV-1 Ba-L-infected MDM''s at 0.001 uM. In kind it is functional.
The species entered for data set [3] is Homo sapiens. Briefly: Effective dose required to inhibit 90% of HIV-1 Ba-L-infected MDM''s at 0.001 uM. Format: functional.
The species named for data set [4] is Homo sapiens. Briefly: Effective dose required to inhibit 50% of HIV-1 Ba-L-infected MDM''s at 0.01 uM. In kind it is functional.
The species entered for data set [5] is Homo sapiens. The data set is described as follows: Effective dose required to inhibit 70% of HIV-1 Ba-L-infected MDM''s at 0.01 uM. Format: functional.
The nature of data set [6]: Percent increase in intracellular GSH level at 100 uM in 24 hr treated human macrophage-derived monocytes (MDMs). In kind it is functional. Put shortly: as §1
A short description of data set [7]: Percent increase in intracellular GSH level at 1000 uM in 24 hr treated human macrophage-derived monocytes (MDMs). Format: functional. Put shortly:
as §1

Data set [8] can be described thus: Tested for cytotoxic concentration in human macrophage-derived monocytes (MDMs) at 24 hr treatment. Format: cell-based. Put shortly:
(§2)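 Human MDMs from donor PBMCs (elutriated monocytes, 7 days differentiation) exposed to the compound for 24 h or 12 days. Cytotoxicity read by neutral-red uptake; CC50 taken as the mean of three independent experiments, each in triplicate.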

Data set [9] is described as follows: Tested for cytotoxic concentration in human macrophage-derived monocytes (MDMs) after 12 days. In kind it is cell-based. Put shortly: as §2
Data set [10] can be described thus: Percent increase in intracellular GSH level at 250 uM in 24 hr treated human macrophage-derived monocytes (MDMs). In kind it is functional. Put shortly:
as §1

A short description of data set [11]: Percent increase in intracellular GSH level at 10 uM in 24 hr treated human macrophage-derived monocytes (MDMs). In kind it is functional. Summed up:
as §1

For data set [12], the species on record is Homo sapiens. The data set is described as follows: Effective dose required to inhibit 90% of HIV-1 Ba-L-infected MDM''s at 0.01 uM. Format: functional.
For the next data set, the system named is Mus musculus. Briefly: Tested for intraperitoneal lethal dose in OF1 mice after 30 days. In kind it is functional. Particulars: ip, 720 h. Summed up:
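Mice (OF1) dosed intraperitoneally and followed for 30 days. LD50 derived by Probit analysis, with the dose range set in a preliminary study.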

Data set [13] is filed under the species Homo sapiens. Briefly: Effective dose required to inhibit 70% of HIV-1 Ba-L-infected MDM''s at 0.001 uM. In kind it is functional.

Compound `CC(=O)N[C@@H](CS)C(=O)O.NCCS` showed a GSH in data set [1] of 190%.
Turning to `CC(=O)N[C@@H](CS)C(=O)NCCSC(C)=O`, the ED50 in the data set listed under Homo sapiens [2] is 3 µM; in the data set filed under Homo sapiens [4], 50 µM. Further, the ED90 in the data set filed under Homo sapiens [3] stood at 75 µM; in the data set listed under Homo sapiens [12], 190 µM. In addition, the results for the ED70 in the data set listed under Homo sapiens [5] and in the data set listed under Homo sapiens [13] were 90 µM and 15 µM, respectively. In addition, the GSH in [1] is recorded as 480%; in data set [6] it was 75%; in [7], 140%; in data set [10] it was 165%; in [11], 0%. Further, in [8], the CC50 at 24 h was over 5 mM. The compound also showed a CC50 at 288 h in data set [9] of 635 µM. Also, the LD50 in the data set with Mus musculus was 700 mg/kg.
In data set [1], `NCCS` [CYSTEAMINE] displayed a GSH of 200%.
On the same count and under the same terms, with `CC(=O)N[C@@H](CS)C(=O)O` [ACETYLCYSTEINE] the figure was 200%.

A word on the CC50: it is the concentration at which the toxic effect on the cells reaches its halfway point. The low end stands for harm at low concentration, the high end for better tolerance by the cells. As usually defined, the LD50 is the dose at which mortality reaches 50%.

These data come from ChEMBL document CHEMBL1134258, “NAC/MEA conjugate: a new potent antioxidant which increases the GSH level in various cell lines” (Bioorg Med Chem Lett, 2001).
